From PubChem BioAssay
This is a sample that favours compounds with a hit; in the whole collection about 3.3% have one here.
DENV2 CPE rescue – inhibitors of DENV2 cytopathic effect. DENV2-infected cells, cytopathic effect rescue, plate reader. CPE inhibition, % at 9.99 µM. 350,000 tested, 1.7% active. AID 651640; in the data active = CPE inhibition above about 20%, passing the limit was not always enough; tested in BHK-21 cells;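 also: 0% = median of neutral control wells and 100% = median of positive control wells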
XiGFP reactiv – reactivates the inactive X chromosome in mouse fibroblasts. XiGFP mouse fibroblasts, % GFP-positive cells imaging, 3 d; cells co-treated with 5-aza-dC sensitizer; scaled so ellipticine positive control = 100%. activation, % at 7.58 µM. 360,000 tested, 0.055% active;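 active = mean normalized replicate activation at least 10% and every replicate at or above 10%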;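 also: 0% = median of on-plate neutral control wells and 100% = ellipticine 6 µM median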
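System: 68-5-11 XiGFP fibroblast line; Timing: 3 days compound exposure; Compound dosing: one concentration, pinned; Benchmarks: positive control ellipticine, 6 µM final; Buffer or medium: DMEM containing 5-aza-dC.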
FGF22 binding – FGF22 (human) thermal shift binding. Q9HCT0. recombinant FGF22 thermal shift, SYPRO orange fluorescence; percent of sucrose octasulfate shift, DMSO zero. activity (Tm shift, normalised), % at 9.99 µM. 340,000 tested, 1.5% active. AID 651658;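 active = mean Tm shift, scaled 0 neutral to 100 positive control, at about 1.3% or above, every replicate too, limit read from the data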
Target sequence (Q9HCT0 whole entry, looked up): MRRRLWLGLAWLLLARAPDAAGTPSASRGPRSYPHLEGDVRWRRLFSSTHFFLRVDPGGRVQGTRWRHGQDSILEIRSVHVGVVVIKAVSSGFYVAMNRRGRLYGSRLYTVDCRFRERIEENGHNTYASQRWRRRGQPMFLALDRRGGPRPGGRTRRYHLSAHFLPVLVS
C2C12 statin – protects C2C12 myotubes from simvastatin toxicity; AID 602340; 330,000 tested, 0.78% active; rescue of ATP level, % at 7.49 µM; ATP luminescence, 48 h; scaled: DMSO 0, geranylgeraniol control 100;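 active = mean ATP rescue above about 67%, or every replicate alone reaching that limit, limit read from the data, passing the limit was not always enough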;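 also: myotubes were challenged with 10 µM simvastatin during compound exposure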
PglD DTNB – PglD (C. jejuni) enzyme inhibition. 360,000 tested, 0.098% active. purified PglD enzyme, DTNB colorimetric CoA detection. inhibition, % at 12.5 µM; in the data active = inhibition above about 16%, passing the limit was not always enough
E-selectin induc – E-selectin induction on HUVECs; AID 686992; 260,000 tested, 0.37% active; HUVEC E-selectin immunofluorescence imaging; normalized: neutral wells 0, TNF-alpha wells 100; activation, % at 7.58 µM;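 active = mean E-selectin-positive cell signal at least 10% of the positive control, reached in at least 60% of replicates, without over 20% cell loss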
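material = human umbilical vein endothelial cells (HUVEC), E-selectin induction | quantity = 3,000 cells/well | medium = EGM-2 growth medium on 0.1% gelatin-coated wells | technique = immunofluorescence imaging | read-out basis = % PE-positive cells | control set = TNF-alpha positive control, DMSO neutral control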
* hit, by the source's call; . = no result given; ! = a repeat was not active.

SMILES	DENV2 CPE rescue	XiGFP reactiv	FGF22 binding	C2C12 statin	PglD DTNB	E-selectin induc
COc1ccc(NC(=O)Nc2ccc3c(c2)C(=O)N([C@H](C)CO)C[C@H](C)[C@H](CN(C)CC2CC2)OCCCC[C@H](C)O3)cc1	10	0	0	.	3	0
O=C(Nc1cccc(-n2cnnn2)c1)c1cc2ccccc2o1	-1	0	0	5	3	0
CC(C)C(=O)Nc1nnc(SCC(=O)Nc2ccc3c(c2)OCO3)s1	.	.	.	6	0	.
COc1ccc(CN(C)C[C@H]2OCCCC[C@@H](C)Oc3ccc(NS(=O)(=O)c4ccccc4)cc3C(=O)N([C@H](C)CO)C[C@H]2C)cc1	7	0	0	.	-1	0
Cc1cccc(S(=O)(=O)N2C[C@H]3[C@@H](c4ccccc42)[C@@H](CO)N3C(=O)c2ccccc2)c1	57*	0	1	-17	-1	0
O=C(O)c1cc2nc3c(c(C(F)(F)F)n2n1)CCCC3	5	0	43*	2	-2	.
C[C@@H]1CCCCO[C@H](CN(C)C(=O)c2ccccc2)[C@H](C)CN([C@@H](C)CO)C(=O)c2cc(NC(=O)Nc3ccc(F)cc3)ccc2O1	11	-1	1.3*	.	7	0
COc1ccc(S(=O)(=O)Nc2ccc3c(c2)C(=O)N([C@@H](C)CO)C[C@@H](C)[C@@H](CN(C)C(=O)NC(C)C)O3)cc1	.	0	.	.	.	16
O=C(C1CCCC1)N1CC[C@@H]2[C@H]1c1cc(Br)ccc1N[C@@H]2CO	-7	0	.	.	.	0
COc1cccc(-n2nnnc2SCC(=O)NCCc2ccccc2)c1	.	.	.	102*	-5	.
C=CCn1c(=N)c(C#N)cc2c(=O)n3ccccc3nc21	.	.	.	94*	.	.
CC1(C(=O)NCc2ccccc2)CN(S(C)(=O)=O)CC(=O)N1CCc1ccc(O)cc1 (configuration not stated)	26*	0	0	.	.	0
CC(=O)c1ccc(NC(=S)Nc2ccc3cn[nH]c3c2)cc1	1	0	1.8*	3	-6	.
C[C@@H]1CN([C@@H](C)CO)C(=O)Cc2cc(NC(=O)C3CC3)ccc2O[C@@H]1CN(C)Cc1ccc(-c2ccccc2)cc1	31*	0	-1	27	-4	2
C[C@H]1CCCCO[C@H](CN(C)Cc2ccc(C(=O)O)cc2)[C@@H](C)CN([C@@H](C)CO)C(=O)c2cc(NS(=O)(=O)c3ccc(F)cc3)ccc2O1	2	-1	0	.	-2	0
CCN(CC)C(=O)N1CCN(S(=O)(=O)c2ccccc2)CC1	3	0	43*	.	.	.
Cc1ccc(Sc2nc(C)c([N+](=O)[O-])c(C)c2C#N)cc1	29*	0	0	26	1	.
CCN(CC)S(=O)(=O)c1cccc2nsnc12	.	.	.	-5	-7	.
CCCCC(C(=O)NC(=O)NCc1ccccc1)N1C(=O)c2ccccc2C1=O (configuration not stated)	.	.	.	2	-2	.
Cc1ccc(C)c(NC(=O)CCC(=O)N/N=C/c2ccc3c(c2)OCO3)c1	2	0	43*	.	.	.
O=C(C[C@H]1C(=O)N(Cc2ccccc2)C[C@@H]1Cc1ccccc1)Nc1ccc(Br)cc1	26*	0	0	25	1	-1
O=C(CC(F)(F)F)N1C[C@@H]2[C@H](c3ccccc31)[C@H](CO)N2C(=O)CN1CCOCC1	9	0	-1	-14	-4	1
C[C@H]1CN([C@@H](C)CO)C(=O)CCCn2nncc2CO[C@H]1CN(C)S(=O)(=O)c1ccccc1F	27*!	0	0	21	1	0
C[C@@H]1CN([C@@H](C)CO)C(=O)c2cc(NC(=O)NC3CCCCC3)ccc2O[C@@H](C)CCCCO[C@@H]1CN(C)Cc1ccc2c(c1)OCO2	7	0	0	.	-3	0
Cc1oc2cc(O)cc(C)c2c(=O)c1-c1cnn(-c2ccccc2)c1	.	.	.	89*	-1	.
SMILES	DENV2 CPE rescue	XiGFP reactiv	FGF22 binding	C2C12 statin	PglD DTNB	E-selectin induc
CN(C)C(=O)[C@]1(CCS(=O)(=O)c2ccccc2)N=C(c2ccc(OCCCO)cc2)O[C@@H]1c1ccccc1	3	.	0	.	3	.
COc1ccc2c3c(n(C)c2c1)[C@@H](CO)N(Cc1ccc2c(c1)OCO2)CC31CCN(C(C)=O)CC1	-2	0	0	.	.	0
CCC(=O)N1CC2(C1)CN(C(=O)Nc1ccccc1F)[C@H](CO)c1[nH]c3cc(OC)ccc3c12	-9	0	0	.	.	1
C[C@H](CO)N1C[C@H](C)[C@@H](CN(C)S(=O)(=O)c2cn(C)cn2)Oc2ccc(NC(=O)c3ccncc3)cc2CC1=O	1	0	0	2	-1	11
O=S(=O)(c1cccc2cccnc12)N1CCN(Cc2ccc(OCCO)cc2)CC1	41*	.	0	.	1	.
CN1c2ccc(Br)cc2[C@H]2[C@H](CCN2C(=O)C2CCOCC2)[C@@H]1CO	1	0	0	7	-4	2
O=C(COC(=O)c1cnccn1)c1ccc(Br)cc1	.	.	.	-4	-1	.
O=C1c2cccc3c([N+](=O)[O-])ccc(c23)C(=O)N1O	0	17*	0	-1	-3	2
Cn1c(=O)c(C(=O)CSc2ccccc2)c(N)n(Cc2ccccc2)c1=O	10	1	43*	.	.	.
C[C@H](CO)N1C[C@H](C)[C@@H](CN(C)Cc2ccc(C(=O)Nc3ccccc3N)cc2)Oc2ccc(NC(=O)c3ccncc3)cc2C1=O	-15	-1	0	.	.	0
CCOC(=O)c1[nH]c2ccccc2c1NC(=O)c1ccc2c(c1)OCO2	40*	0	0	3	0	0
COc1ccc(NS(=O)(=O)c2ccc3c(c2)OCCO3)cc1OC	-1	1	0	-13	3	.
CCCC(=O)Nc1ccc2c(c1)OC[C@H](C)N(C(=O)c1ccccn1)C[C@H](C)[C@@H](OC)CN(C)C2=O	-10	0	0	1	0	0
O=[N+]([O-])c1cc([N+](=O)[O-])c(Oc2cc(F)cc(F)c2)cc1NN1CCCCC1	25*	0	0	-6	-5	0
CC(C)NC(=O)N(C)C[C@H]1Oc2ncc(C#Cc3ccncc3)cc2C(=O)N([C@@H](C)CO)C[C@@H]1C	7	1	0	19	4	-1
COc1cccc(S(=O)(=O)N[C@H]2C=C[C@@H](CC(=O)NCc3ccc(Cl)cc3)O[C@@H]2CO)c1	-10	1	0	-4	-1	2
CC(C)CC#Cc1cnc2c(c1)C(=O)N([C@@H](C)CO)C[C@@H](C)[C@H](CN(C)C(=O)c1ccc(F)cc1)O2	-1	-1	0	13	-1	1
C[C@H]1CN([C@@H](C)CO)C(=O)c2cc(NC(=O)c3ccncc3)ccc2O[C@H]1CN(C)C(=O)Nc1ccccc1	64*	0	0	2	1	0
